{"source": "ChEMBL document CHEMBL2321684", "about": "“Novel hybrids of optically active ring-opened 3-n-butylphthalide derivative and isosorbide as potential anti-ischemic stroke agents” (J Med Chem, 2013)", "key": {"[1]": {"assay": "Biodistribution in ICR mouse brain at 680 mg/kg, po after 2 hrs by HPLC analysis", "format": "ADME, organism-based", "set-up": "dose 680 mg/kg, route oral", "conditions": "read-out: Drug uptake", "outline": "(§1)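 Male ICR mice (30−35 g), n = 6 per time point, were given a single 680 mg/kg gavage dose and sacrificed at 0.5, 1, 2, 4 and 8 h. Brains were rinsed, weighed and homogenized in 3 volumes of saline. Plasma and homogenate were precipitated with 3 volumes of acetonitrile.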"}, "Rattus norvegicus [2]": {"test_system": "Rattus norvegicus", "assay": "Antiischemic activity in Sprague-Dawley rat assessed as reduction in middle cerebral artery occlusion-induced neurological deficit scores at 80 mg/kg administered via gavage for 7 days prior to middle cerebral artery occlusion-challenge measured after 24 hrs relative to control", "format": "functional, organism-based", "set-up": "dose 80 mg/kg", "outline": "(§2)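 Male SD rats (280−320 g), n = 12 per group, dosed by gavage daily for 7 days in 0.5% CMC-Na vehicle. Sham animals received vehicle only. Two hours after the last dose, rats were anesthetized with chloral hydrate (300 mg/kg ip) and given MCAO for 2 h, then reperfused. Body temperature was held at 37 °C. All endpoints were read at 24 h post reperfusion.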"}, "Rattus norvegicus [3]": {"test_system": "Rattus norvegicus", "assay": "Antiischemic activity in Sprague-Dawley rat assessed as reduction in middle cerebral artery occlusion-induced water content in brain at 80 mg/kg administered via gavage for 7 days prior to middle cerebral artery occlusion-challenge measured after 24 hrs relative to control", "format": "functional, organism-based", "set-up": "dose 80 mg/kg", "outline": "as §2"}, "Rattus norvegicus [4]": {"test_system": "Rattus norvegicus", "assay": "Antiischemic activity in Sprague-Dawley rat assessed as reduction in middle cerebral artery occlusion-induced water content in brain at 340 mg/kg administered via gavage for 7 days prior to middle cerebral artery occlusion-challenge measured after 24 hrs relative to control", "format": "functional, organism-based", "set-up": "dose 340 mg/kg", "outline": "as §2"}, "[5]": {"assay": "Plasma concentration in ICR mouse at 680 mg/kg, po after 8 hrs by HPLC analysis", "format": "ADME, organism-based", "set-up": "dose 680 mg/kg, route oral", "outline": "as §1"}, "[6]": {"assay": "Stability in artificial gastric juice assessed as compound remaining at pH 1.5 measured immediately by HPLC analysis", "format": "physicochemical", "conditions": "simulated gi fluid"}, "[7]": {"assay": "Stability in artificial intestinal juice assessed as compound remaining at pH 6.8 after 2 hr by HPLC analysis", "format": "physicochemical", "conditions": "simulated gi fluid, pH 6.8, 2 h"}, "Rattus norvegicus [8]": {"test_system": "Rattus norvegicus", "assay": "Antiischemic activity in Sprague-Dawley rat assessed as reduction in middle cerebral artery occlusion-induced inflammatory infiltrates in brain at 340 mg/kg administered via gavage for 7 days prior to middle cerebral artery occlusion-challenge measured after 24 hrs by microscopic analysis", "format": "functional, organism-based", "set-up": "dose 340 mg/kg", "outline": "as §2"}, "Rattus norvegicus [9]": {"test_system": "Rattus norvegicus", "assay": "Antiischemic activity in Sprague-Dawley rat assessed as reduction in middle cerebral artery occlusion-induced necrosis in neurons at 340 mg/kg administered via gavage for 7 days prior to middle cerebral artery occlusion-challenge measured after 24 hrs by microscopic analysis", "format": "functional, organism-based", "set-up": "dose 340 mg/kg", "outline": "as §2"}, "Mus musculus [10]": {"test_system": "Mus musculus", "assay": "Antithrombotic activity in Swiss ICR mouse assessed as inhibition of collagen/adrenaline-induced acute systemic vascular thromboembolism at 680 mg/kg, po administered for 7 days prior to collagen/adrenaline-challenge measured up to 15 mins relative to control", "format": "functional, organism-based", "set-up": "dose 680 mg/kg", "outline": "(§3)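 Male Swiss ICR mice (30−35 g), n = 15 per group, dosed by gavage daily for 7 days in DMSO vehicle. Two hours after the last dose, mice received collagen (0.21 mg/kg) plus adrenaline (44.5 μg/kg) iv. Survival was monitored for 15 min and reported as % surviving.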"}, "[11]": {"assay": "Plasma concentration in ICR mouse at 680 mg/kg, po after 0.5 hrs by HPLC analysis", "format": "ADME, organism-based", "set-up": "dose 680 mg/kg, route oral", "outline": "as §1"}, "[12]": {"assay": "Biodistribution in ICR mouse brain at 680 mg/kg, po after 4 hrs by HPLC analysis", "format": "ADME, organism-based", "set-up": "dose 680 mg/kg, route oral", "conditions": "read-out: Drug uptake", "outline": "as §1"}, "[13]": {"assay": "Stability in artificial gastric juice assessed as compound remaining at pH 1.5 after 4 hr by HPLC analysis", "format": "physicochemical", "conditions": "simulated gi fluid, pH 1.5, 4 h"}, "Rattus norvegicus [14]": {"test_system": "Rattus norvegicus", "assay": "Antiischemic activity in Sprague-Dawley rat assessed as reduction in middle cerebral artery occlusion-induced abnormal changes in brain at 340 mg/kg administered via gavage for 7 days prior to middle cerebral artery occlusion-challenge measured after 24 hrs by microscopic analysis", "format": "functional, organism-based", "set-up": "dose 340 mg/kg", "outline": "as §2"}, "[15]": {"assay": "Stability in artificial gastric juice assessed as compound remaining at pH 1.5 after 8 hr by HPLC analysis", "format": "physicochemical", "conditions": "simulated gi fluid, pH 1.5, 8 h"}, "[16]": {"assay": "Antiplatelet aggregation activity in rabbit platelets assessed as inhibition of ADP-induced platelet aggregation incubated for 5 mins prior to ADP-challenge measured within 5 mins by Born's turbidimetric analysis", "format": "functional, cell-based", "conditions": "Oryctolagus cuniculus"}, "Mus musculus [17]": {"test_system": "Mus musculus", "assay": "Antithrombotic activity in Swiss ICR mouse assessed as inhibition of collagen/adrenaline-induced acute systemic vascular thromboembolism at 160 mg/kg, po administered for 7 days prior to collagen/adrenaline-challenge measured up to 15 mins relative to control", "format": "functional, organism-based", "set-up": "dose 160 mg/kg", "outline": "as §3"}, "Rattus norvegicus [18]": {"test_system": "Rattus norvegicus", "assay": "Antiischemic activity in Sprague-Dawley rat assessed as reduction in middle cerebral artery occlusion-induced inflammatory infiltrates in brain at 80 mg/kg administered via gavage for 7 days prior to middle cerebral artery occlusion-challenge measured after 24 hrs by microscopic analysis", "format": "functional, organism-based", "set-up": "dose 80 mg/kg", "outline": "as §2"}, "[19]": {"assay": "Stability in artificial intestinal juice assessed as compound remaining at pH 6.8 after 4 hr by HPLC analysis", "format": "physicochemical", "conditions": "simulated gi fluid, pH 6.8, 4 h"}, "[20]": {"assay": "Antiplatelet aggregation activity in rabbit platelets assessed as inhibition of ADP-induced platelet aggregation at 1 mM incubated for 5 mins prior to ADP-challenge measured within 5 mins by Born's turbidimetric analysis relative to control", "format": "functional", "conditions": "Oryctolagus cuniculus", "outline": "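Rabbit carotid blood was citrated (3.8%, 9:1). PRP was adjusted with PPP to 400−450 × 10⁹ platelets/L. PRP was preincubated with compound or DMSO for 5 min at 37 °C, then aggregation was induced with ADP at 10 μM. Maximum aggregation rate was recorded over 5 min using Born's turbidimetry. Inhibition % was calculated versus vehicle; n = 6, mean ± SD.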"}, "Rattus norvegicus [21]": {"test_system": "Rattus norvegicus", "assay": "Antiischemic activity in Sprague-Dawley rat assessed as reduction in middle cerebral artery occlusion-induced neurological deficit scores at 340 mg/kg administered via gavage for 7 days prior to middle cerebral artery occlusion-challenge measured after 24 hrs relative to control", "format": "functional, organism-based", "set-up": "dose 340 mg/kg", "outline": "as §2"}, "[22]": {"assay": "Stability in artificial gastric juice assessed as compound remaining at pH 1.5 after 1 hr by HPLC analysis", "format": "physicochemical", "conditions": "simulated gi fluid, pH 1.5, 1 h"}, "[23]": {"assay": "Biodistribution in ICR mouse brain at 680 mg/kg, po after 0.5 hrs by HPLC analysis", "format": "ADME, organism-based", "set-up": "dose 680 mg/kg, route oral", "conditions": "read-out: Drug uptake", "outline": "as §1"}, "Rattus norvegicus [24]": {"test_system": "Rattus norvegicus", "assay": "Antiischemic activity in Sprague-Dawley rat assessed as reduction in middle cerebral artery occlusion-induced infarct size in brain at 80 mg/kg administered via gavage for 7 days prior to middle cerebral artery occlusion-challenge measured after 24 hrs by triphenyltetrazolium chloride assay relative to control", "format": "functional, organism-based", "set-up": "dose 80 mg/kg", "outline": "as §2"}, "[25]": {"assay": "Stability in artificial gastric juice assessed as compound remaining at pH 1.5 after 2 hr by HPLC analysis", "format": "physicochemical", "conditions": "simulated gi fluid, pH 1.5, 2 h"}, "[26]": {"assay": "Biodistribution in ICR mouse brain at 680 mg/kg, po after 1 hr by HPLC analysis", "format": "ADME, organism-based", "set-up": "dose 680 mg/kg, route oral", "conditions": "read-out: Drug uptake", "outline": "as §1"}, "[27]": {"assay": "Plasma concentration in ICR mouse at 680 mg/kg, po after 1 hrs by HPLC analysis", "format": "ADME, organism-based", "set-up": "dose 680 mg/kg, route oral", "outline": "as §1"}, "[28]": {"assay": "Stability in artificial intestinal juice assessed as compound remaining at pH 6.8 after 1 hr by HPLC analysis", "format": "physicochemical", "conditions": "simulated gi fluid, pH 6.8, 1 h"}, "Rattus norvegicus [29]": {"test_system": "Rattus norvegicus", "assay": "Antiischemic activity in Sprague-Dawley rat assessed as reduction in middle cerebral artery occlusion-induced infarct size in brain at 340 mg/kg administered via gavage for 7 days prior to middle cerebral artery occlusion-challenge measured after 24 hrs by triphenyltetrazolium chloride assay relative to control", "format": "functional, organism-based", "set-up": "dose 340 mg/kg", "outline": "as §2"}}, "note": "The source made the active and inactive calls. The rule behind the calls is not given here.", "data": [{"molecule": "CCCC[C@H](OC(=O)CN1CCN(C)CC1)c1ccccc1C(=O)O[C@H]1CO[C@H]2[C@@H]1OC[C@H]2OC(=O)c1ccccc1[C@H](CCCC)OC(=O)CN1CCN(C)CC1", "values": [{"measurement": "concentration at 2 h", "setting": "[1]", "result": 174, "unit": "ng/mL"}, {"measurement": "Activity", "setting": "Rattus norvegicus [2]", "result": "Active"}, {"measurement": "Activity", "setting": "Rattus norvegicus [3]", "result": "Active"}, {"measurement": "Activity", "setting": "Rattus norvegicus [4]", "result": "Active"}, {"measurement": "concentration at 8 h", "setting": "[5]", "result": 69.7, "unit": "ng/mL"}, {"measurement": "Stability", "setting": "[6]", "result": 4.92, "unit": "µM"}, {"measurement": "Stability", "setting": "[7]", "result": 5.04, "unit": "µM"}, {"measurement": "Activity", "setting": "Rattus norvegicus [8]", "result": "Active"}, {"measurement": "Activity", "setting": "Rattus norvegicus [9]", "result": "Active"}, {"measurement": "Activity", "setting": "Mus musculus [10]", "result": "Active"}, {"measurement": "concentration at 0.5 h", "setting": "[11]", "result": 320, "unit": "ng/mL"}, {"measurement": "concentration at 4 h", "setting": "[12]", "result": 54.3, "unit": "ng/mL"}, {"measurement": "Stability", "setting": "[13]", "result": 4.79, "unit": "µM"}, {"measurement": "Activity", "setting": "Rattus norvegicus [14]", "result": "Active"}, {"measurement": "Stability", "setting": "[15]", "result": 4.96, "unit": "µM"}, {"measurement": "IC50", "setting": "[16]", "result": 70, "unit": "µM"}, {"measurement": "Activity", "setting": "Mus musculus [17]", "result": "Active"}, {"measurement": "Activity", "setting": "Rattus norvegicus [18]", "result": "Active"}, {"measurement": "Stability", "setting": "[19]", "result": 4.89, "unit": "µM"}, {"measurement": "inhibition at 1000 µM", "setting": "[20]", "result": 50.1, "unit": "%"}, {"measurement": "Activity", "setting": "Rattus norvegicus [21]", "result": "Active"}, {"measurement": "Stability", "setting": "[22]", "result": 4.89, "unit": "µM"}, {"measurement": "concentration at 0.5 h", "setting": "[23]", "result": 408, "unit": "ng/mL"}, {"measurement": "Activity", "setting": "Rattus norvegicus [24]", "result": "Active"}, {"measurement": "Stability", "setting": "[25]", "result": 5, "unit": "µM"}, {"measurement": "concentration at 1 h", "setting": "[26]", "result": 260, "unit": "ng/mL"}, {"measurement": "concentration at 1 h", "setting": "[27]", "result": 241, "unit": "ng/mL"}, {"measurement": "Stability", "setting": "[28]", "result": 4.86, "unit": "µM"}, {"measurement": "Activity", "setting": "Rattus norvegicus [29]", "result": "Active"}]}]}
